The source of these data is ChEMBL document CHEMBL1154894, “Paltolides A--C, anabaenopeptin-type peptides from the palau sponge Theonella swinhoei” (J Nat Prod, 2010).

Activity calls are given as the source filed them. The rule behind the calls is not given here. Numbered stars: 1 amine (or outer) side, 2 acyl side, 3 side chain; on linkers, the order of the positions; unused ones are H or OH. Bridge positions count the residues as written; N and C are the ends. Square brackets hold non-standard residues; d marks the D form. Peptide text beside a SMILES is read from it. X1 = O=C([C@H](Cc1c[nH]c2cc(Cl)c(O)cc12)N[*:1])[*:2]; NMeL = CN[C@@H](CC(C)C)C(=O)O; CO = O=C([*:1])[*:2]

Data set [1] has as its system HCT-116. As to the kind of experiment: Cytotoxicity against human HCT116 cells assessed as cell viability up to 100 ug/ml after 72 hrs by MTT assay. The format is functional, cell-based. Summed up:
(§1)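 MTT viability kit assay. Cells seeded at 2 × 10^4 per well and left to adhere 18 h. Exposed to compound for 24 h, then medium replaced or diluted 3-fold with fresh growth medium. Incubated a further 48 h before MTT read-out at A570. At least two separate experiments, each in duplicate.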

Data set [2] is described as follows: Cytotoxicity against african green monkey BSC1 cells assessed as cell viability up to 100 ug/ml after 72 hrs by MTT assay. In kind it is cell-based. The conditions noted are these: chlorocebus aethiops, bsc-1, 72 h. Summed up: as §1
Data set [3] deals with TZM. As to the kind of experiment: Cytotoxicity against human TZM-bl cells assessed as cell viability up to 100 ug/ml after 72 hrs by MTT assay. The format is functional, cell-based. In outline:
as §1

Data set [4] concerns Human immunodeficiency virus 1. As to the kind of experiment: Antiviral activity against HIV1 expressing SF162 envelope assessed as inhibition of viral entry in human TZM-bl cells up to 100 ug/ml after 48 hrs by luciferase reporter gene assay. The format is functional, organism-based. In outline: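 Single-round HIV-1 neutralization in TZM-BL cells using virus pseudotyped with SF162 Envelope, under previously published conditions. At least two separate experiments, each run in duplicate.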

On to `CC(C)C[C@@H]1NC(=O)[C@H](C)NC(=O)[C@H](NC(=O)N[C@@H](CCCNC(=N)N)C(=O)O)CCCCNC(=O)[C@H](Cc2c[nH]c3cc(Cl)c(O)cc23)NC(=O)[C@H](CC(C)C)N(C)C1=O` ({Arg-CO}-[dK]AL[NMeL][X1]; lactam 1-C), for which the outcome in data set [1], in data set [3] and in data set [4] was inactive. For the same molecule, in data set [2], the Activity entry is on record as “Not Active”.

For the molecule `CC(C)C[C@@H]1NC(=O)[C@H](C)NC(=O)[C@H](NC(=O)N[C@@H](CCCNC(=N)N)C(=O)O)CCCCNC(=O)[C@H](Cc2c[nH]c3ccccc23)NC(=O)[C@H](CC(C)C)NC1=O` [PALTOLIDE A], the outcome in data set [1], in data set [3] and in data set [4] was inactive. Further, the Activity result in data set [2] is given as “Not Active”.

For the molecule `CC(C)C[C@@H]1NC(=O)[C@H](C)NC(=O)[C@H](NC(=O)N[C@@H](CCCNC(=N)N)C(=O)O)CCCCNC(=O)[C@H](Cc2c[nH]c3ccc(O)cc23)NC(=O)[C@H](CC(C)C)N(C)C1=O` [PALTOLIDE B], the outcome in data set [1], in data set [3] and in data set [4] was inactive. Also, the Activity entry in data set [2] is “Not Active”.

Take `CC(C)C[C@@H]1NC(=O)[C@H](C)NC(=O)[C@H](NC(=O)N[C@@H](CCCNC(=N)N)C(=O)O)CCCCNC(=O)[C@H](Cc2c[nH]c3cc(Br)ccc23)NC(=O)[C@H](CC(C)C)N(C)C1=O` [PALTOLIDE C]: the result in data set [1], in data set [3] and in data set [4] was inactive. In data set [2], the Activity entry was “Not Active”.
